Reference: ChEMBL document CHEMBL3997769, “Discovery and preclinical evaluation of 7-benzyl-N-(substituted)-pyrrolo[3,2-d]pyrimidin-4-amines as single agents with microtubule targeting effects along with triple-acting angiokinase inhibition as antitumor agents” (Bioorg Med Chem, 2017)

Columns and labels:
CCRF-CEM = assay: Growth inhibition of human CCRF-CEM cells incubated for 48 hrs by sulforhodamine B assay; assay type: functional
Bos taurus = organism: Bos taurus; assay: Displacement of [3H]colchicine from bovine brain tubulin at 5 uM measured after 10 mins by liquid scintillation counting method relative to control
HeLa [1] = assay: Growth inhibition of human HeLa cells measured after 96 hrs by sulforhodamine B assay; assay type: functional, cell-based
Outline: (§1)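 Exposed 96 h to varying compound concentrations in 0.5% DMSO. Cell protein measured by sulforhodamine B; IC50 = concentration halving the increase in cell protein versus untreated cultures.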

HL-60(TB) = assay: Growth inhibition of human HL-60(TB) cells incubated for 48 hrs by sulforhodamine B assay; assay type: functional; details: HL-60, 48 h
K562 = assay: Growth inhibition of human K562 cells incubated for 48 hrs by sulforhodamine B assay; assay type: functional; details: K562, 48 h
MOLT-4 = assay: Growth inhibition of human MOLT4 cells incubated for 48 hrs by sulforhodamine B assay; assay type: functional; details: MOLT-4, 48 h
RPMI-8226 = assay: Growth inhibition of human RPMI8226 cells incubated for 48 hrs by sulforhodamine B assay; assay type: functional; details: RPMI-8226, 48 h
SR = assay: Growth inhibition of human SR cells incubated for 48 hrs by sulforhodamine B assay; assay type: functional
A549 = assay: Growth inhibition of human A549/ATCC cells incubated for 48 hrs by sulforhodamine B assay; assay type: functional; details: A549, 48 h
EKVX = assay: Growth inhibition of human EKVX cells incubated for 48 hrs by sulforhodamine B assay; assay type: functional
HOP-62 = assay: Growth inhibition of human HOP62 cells incubated for 48 hrs by sulforhodamine B assay; assay type: functional; details: HOP-62, 48 h
HOP-92 = assay: Growth inhibition of human HOP92 cells incubated for 48 hrs by sulforhodamine B assay; assay type: functional; details: HOP-92, 48 h
NCI-H226 = assay: Growth inhibition of human NCI-H226 cells incubated for 48 hrs by sulforhodamine B assay; assay type: functional; details: NCI-H226, 48 h
NCI-H23 = assay: Growth inhibition of human NCI-H23 cells incubated for 48 hrs by sulforhodamine B assay; assay type: functional; details: NCI-H23, 48 h
NCI-H322M = assay: Growth inhibition of human NCI-H322M cells incubated for 48 hrs by sulforhodamine B assay; assay type: functional
NCI-H460 = assay: Growth inhibition of human NCI-H460 cells incubated for 48 hrs by sulforhodamine B assay; assay type: functional; details: NCI-H460, 48 h
NCI-H522 = assay: Growth inhibition of human NCI-H522 cells incubated for 48 hrs by sulforhodamine B assay; assay type: functional; details: NCI-H522, 48 h
COLO 205 = assay: Growth inhibition of human COLO205 cells incubated for 48 hrs by sulforhodamine B assay; assay type: functional; details: COLO 205, 48 h
HCC 2998 = assay: Growth inhibition of human HCC2998 cells incubated for 48 hrs by sulforhodamine B assay; assay type: functional; details: HCC 2998, 48 h
HCT-116 = assay: Growth inhibition of human HCT116 cells incubated for 48 hrs by sulforhodamine B assay; assay type: functional; details: HCT-116, 48 h
HCT-15 = assay: Growth inhibition of human HCT15 cells incubated for 48 hrs by sulforhodamine B assay; assay type: functional; details: HCT-15, 48 h
KM12 = assay: Growth inhibition of human KM12 cells incubated for 48 hrs by sulforhodamine B assay; assay type: functional; details: KM12, 48 h
SW-620 = assay: Growth inhibition of human SW620 cells incubated for 48 hrs by sulforhodamine B assay; assay type: functional; details: SW-620, 48 h
SF-268 = assay: Growth inhibition of human SF268 cells incubated for 48 hrs by sulforhodamine B assay; assay type: functional; details: SF-268, 48 h
SF-295 = assay: Growth inhibition of human SF295 cells incubated for 48 hrs by sulforhodamine B assay; assay type: functional; details: SF-295, 48 h
SF-539 = assay: Growth inhibition of human SF539 cells incubated for 48 hrs by sulforhodamine B assay; assay type: functional; details: SF-539, 48 h
SNB-19 = assay: Growth inhibition of human SNB19 cells incubated for 48 hrs by sulforhodamine B assay; assay type: functional; details: SNB-19, 48 h
SNB-75 = assay: Growth inhibition of human SNB75 cells incubated for 48 hrs by sulforhodamine B assay; assay type: functional; details: SNB-75, 48 h
U-251 = assay: Growth inhibition of human U251 cells incubated for 48 hrs by sulforhodamine B assay; assay type: functional; details: U-251, 48 h
LOX IMVI = assay: Growth inhibition of human LOXIMVI cells incubated for 48 hrs by sulforhodamine B assay; assay type: functional
Malme-3M = assay: Growth inhibition of human MALME-3M cells incubated for 48 hrs by sulforhodamine B assay; assay type: functional
M14 = assay: Growth inhibition of human M14 cells incubated for 48 hrs by sulforhodamine B assay; assay type: functional; details: M14, 48 h
MDA-MB-435 = assay: Growth inhibition of human MDA-MB-435 cells incubated for 48 hrs by sulforhodamine B assay; assay type: functional; details: MDA-MB-435, 48 h
SK-MEL-28 = assay: Growth inhibition of human SK-MEL-28 cells incubated for 48 hrs by sulforhodamine B assay; assay type: functional; details: SK-MEL-28, 48 h
SK-MEL-5 = assay: Growth inhibition of human SK-MEL-5 cells incubated for 48 hrs by sulforhodamine B assay; assay type: functional; details: SK-MEL-5, 48 h
UACC-257 = assay: Growth inhibition of human UACC257 cells incubated for 48 hrs by sulforhodamine B assay; assay type: functional; details: UACC-257, 48 h
UACC-62 = assay: Growth inhibition of human UACC62 cells incubated for 48 hrs by sulforhodamine B assay; assay type: functional; details: UACC-62, 48 h
IGROV-1 = assay: Growth inhibition of human IGROV1 cells incubated for 48 hrs by sulforhodamine B assay; assay type: functional; details: IGROV-1, 48 h
OVCAR-3 = assay: Growth inhibition of human OVCAR3 cells incubated for 48 hrs by sulforhodamine B assay; assay type: functional; details: OVCAR-3, 48 h
OVCAR-4 = assay: Growth inhibition of human OVCAR4 cells incubated for 48 hrs by sulforhodamine B assay; assay type: functional; details: OVCAR-4, 48 h
OVCAR-5 = assay: Growth inhibition of human OVCAR5 cells incubated for 48 hrs by sulforhodamine B assay; assay type: functional; details: OVCAR-5, 48 h
OVCAR-8 [2] = assay: Growth inhibition of human OVCAR8 cells incubated for 48 hrs by sulforhodamine B assay; assay type: functional; details: OVCAR-8, 48 h
NCI/ADR-RES [3] = assay: Growth inhibition of human NCI/ADR-RES cells incubated for 48 hrs by sulforhodamine B assay; assay type: functional
SK-OV-3 = assay: Growth inhibition of human SKOV3 cells incubated for 48 hrs by sulforhodamine B assay; assay type: functional; details: SK-OV-3, 48 h
786-0 = assay: Growth inhibition of human 786-0 cells incubated for 48 hrs by sulforhodamine B assay; assay type: functional; details: 786-0, 48 h
A498 = assay: Growth inhibition of human A498 cells incubated for 48 hrs by sulforhodamine B assay; assay type: functional; details: A498, 48 h
ACHN = assay: Growth inhibition of human ACHN cells incubated for 48 hrs by sulforhodamine B assay; assay type: functional
CAKI-1 = assay: Growth inhibition of human Caki1 cells incubated for 48 hrs by sulforhodamine B assay; assay type: functional; details: CAKI-1, 48 h
RXF 393 = assay: Growth inhibition of human RXF393 cells incubated for 48 hrs by sulforhodamine B assay; assay type: functional; details: RXF 393, 48 h
SN12C = assay: Growth inhibition of human SN12C cells incubated for 48 hrs by sulforhodamine B assay; assay type: functional
TK-10 = assay: Growth inhibition of human TK10 cells incubated for 48 hrs by sulforhodamine B assay; assay type: functional; details: TK-10, 48 h
UO-31 = assay: Growth inhibition of human UO31 cells incubated for 48 hrs by sulforhodamine B assay; assay type: functional; details: UO-31, 48 h
DU-145 = assay: Growth inhibition of human DU145 cells incubated for 48 hrs by sulforhodamine B assay; assay type: functional; details: DU-145, 48 h
MCF7 = assay: Growth inhibition of human MCF7 cells incubated for 48 hrs by sulforhodamine B assay; assay type: functional; details: MCF7, 48 h
MDA-MB-231 = assay: Growth inhibition of human MDA-MB-231 cells incubated for 48 hrs by sulforhodamine B assay; assay type: functional; details: MDA-MB-231, 48 h
Hs-578T = assay: Growth inhibition of human Hs578T cells incubated for 48 hrs by sulforhodamine B assay; assay type: functional
BT-549 = assay: Growth inhibition of human BT549 cells incubated for 48 hrs by sulforhodamine B assay; assay type: functional; details: BT-549, 48 h
T47D = assay: Growth inhibition of human T47D cells incubated for 48 hrs by sulforhodamine B assay; assay type: functional
MDA-MB-468 = assay: Growth inhibition of human MDA-MB-468 cells incubated for 48 hrs by sulforhodamine B assay; assay type: functional; details: MDA-MB-468, 48 h
HeLa [4] = assay: Growth inhibition of human HeLa cells over expressing beta3-tubulin measured after 96 hrs by sulforhodamine B assay; assay type: functional, cell-based; outline: as §1
OVCAR-8 [5] = assay: Growth inhibition of human OVCAR8 cells measured after 96 hrs by sulforhodamine B assay; assay type: functional, cell-based; details: OVCAR-8, 96 h
NCI/ADR-RES [6] = assay: Growth inhibition of human NCI/ADR-RES cells over expressing Pgp measured after 96 hrs by sulforhodamine B assay; assay type: functional, cell-based

COc1ccc2c(c1)CCCN2c1nc(C)nc2c(Cc3ccccc3)c[nH]c12 showed a GI50 (CCRF-CEM) of 0.226 µM, an inhibition (Bos taurus) of 43% and an IC50 (HeLa [1]) of 0.25 µM. For the same compound, the GI50 (HL-60(TB)) was 0.222 µM, the GI50 (K562) was 0.111 µM and the GI50 (MOLT-4) was 0.345 µM. The GI50 (RPMI-8226) was 0.266 µM, the GI50 (SR) was 0.922 µM and the GI50 (A549) was 0.406 µM. It also gave a GI50 (EKVX) of 0.463 µM, a GI50 (HOP-62) of 0.379 µM and a GI50 (HOP-92) of 0.189 µM. The GI50 (NCI-H226) was 0.136 µM, the GI50 (NCI-H23) was 0.32 µM and the GI50 (NCI-H322M) was 0.362 µM. It also gave a GI50 (NCI-H460) of 0.337 µM, a GI50 (NCI-H522) of 0.316 µM and a GI50 (COLO 205) of 0.232 µM. The GI50 (HCC 2998) was 0.318 µM, the GI50 (HCT-116) was 0.368 µM and the GI50 (HCT-15) was 0.366 µM. For the same compound, the GI50 (KM12) was 0.366 µM, the GI50 (SW-620) was 0.37 µM and the GI50 (SF-268) was 0.723 µM. The GI50 (SF-295) was 0.192 µM, the GI50 (SF-539) was 0.26 µM and the GI50 (SNB-19) was 0.549 µM. For the same compound, the GI50 (SNB-75) was 0.182 µM, the GI50 (U-251) was 0.316 µM and the GI50 (LOX IMVI) was 0.521 µM. It also gave a GI50 (Malme-3M) of 0.33 µM, a GI50 (M14) of 0.252 µM and a GI50 (MDA-MB-435) of 0.341 µM. The GI50 (SK-MEL-28) was 0.368 µM, the GI50 (SK-MEL-5) was 0.325 µM and the GI50 (UACC-257) was 0.108 µM. For the same compound, the GI50 (UACC-62) was 0.659 µM, the GI50 (IGROV-1) was 0.44 µM and the GI50 (OVCAR-3) was 0.285 µM. The GI50 (OVCAR-4) was 0.468 µM, the GI50 (OVCAR-5) was 0.543 µM and the GI50 (OVCAR-8 [2]) was 0.487 µM. For the same compound, the GI50 (NCI/ADR-RES [3]) was 0.265 µM, the GI50 (SK-OV-3) was 0.423 µM and the GI50 (786-0) was 0.934 µM. The GI50 (A498) was 0.197 µM, the GI50 (ACHN) was 0.83 µM and the GI50 (CAKI-1) was 0.341 µM. It also gave a GI50 (RXF 393) of 0.212 µM, a GI50 (SN12C) of 0.618 µM and a GI50 (TK-10) of 0.123 µM. The GI50 (UO-31) was 0.39 µM, the GI50 (DU-145) was 0.383 µM and the GI50 (MCF7) was 0.248 µM. It also gave a GI50 (MDA-MB-231) of 0.641 µM, a GI50 (Hs-578T) of 0.582 µM and a GI50 (BT-549) of 0.755 µM. For the same compound, the GI50 (T47D) was 0.128 µM and the GI50 (MDA-MB-468) was 0.153 µM.

CC(=O)O[C@H]1C(=O)[C@@]2(C)[C@H]([C@H](OC(=O)c3ccccc3)[C@]3(O)C[C@H](OC(=O)[C@H](O)[C@@H](NC(=O)c4ccccc4)c4ccccc4)C(C)=C1C3(C)C)[C@]1(OC(C)=O)CO[C@@H]1C[C@@H]2O [PACLITAXEL] gave an IC50 (HeLa [1]) of 0.0053 µM, an IC50 (HeLa [4]) of 0.016 µM and an IC50 (OVCAR-8 [5]) of 0.005 µM. The IC50 (NCI/ADR-RES [6]) was 2.5 µM.
